Measured values taken from ChEMBL document CHEMBL4396879, “Conjugation of Short Peptides to Dibenzodiazepinone-Type Muscarinic Acetylcholine Receptor Ligands Determines M2R Selectivity” (J Med Chem, 2019).

Assays:
Assay type in all cases: cell-based
[1] = target: Muscarinic acetylcholine receptor M2 and M4 (Homo sapiens) (UniProt P08173+P08172); test: Selectivity ratio of Ki for human muscarinic M4 receptor expressed in CHO-K9 cells to Ki for human muscarinic M2 receptor expressed in CHO-K9 cells
How it was run: (§1)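 Ratio of mean Ki values. Each Ki came from an individual [3H]NMS competition experiment at the given CHO-hMxR subtype, converting IC50 to Ki by Cheng-Prusoff before averaging.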

[2] = target: T1, Muscarinic acetylcholine receptor M1 (Homo sapiens, UniProt P11229); test: Displacement of [3H]-NMS from human muscarinic M1 receptor expressed in CHO-K9 cells after 3 hrs by microbeta2 scintillation counting method
T1 sequence (P11229 whole entry): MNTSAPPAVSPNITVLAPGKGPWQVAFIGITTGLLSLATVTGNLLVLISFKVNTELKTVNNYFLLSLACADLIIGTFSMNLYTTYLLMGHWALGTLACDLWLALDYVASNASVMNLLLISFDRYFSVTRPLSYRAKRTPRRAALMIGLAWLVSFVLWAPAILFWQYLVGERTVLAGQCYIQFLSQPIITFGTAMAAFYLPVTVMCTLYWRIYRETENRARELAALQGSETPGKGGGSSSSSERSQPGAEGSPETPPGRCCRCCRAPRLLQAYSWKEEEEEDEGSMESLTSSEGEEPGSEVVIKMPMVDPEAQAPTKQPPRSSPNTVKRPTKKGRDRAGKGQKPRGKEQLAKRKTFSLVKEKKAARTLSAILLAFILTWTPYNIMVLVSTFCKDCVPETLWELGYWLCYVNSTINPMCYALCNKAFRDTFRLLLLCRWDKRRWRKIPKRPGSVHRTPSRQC
How it was run: (§2)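 [3H]NMS competition binding on intact CHO-hMxR cells in L15 medium with 1% BSA, 3 h at 22 ± 1 °C with gentle shaking. [3H]NMS was 0.2 nM (M1, M2, M3), 0.1 nM (M4) or 0.3 nM (M5). […] Cells were lysed in urea/acetic acid/Triton and counted by liquid scintillation. Ki from Cheng-Prusoff. Triplicates, ≥3 experiments.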

[3] = target: T2, Muscarinic acetylcholine receptor M4 (Homo sapiens, UniProt P08173); test: Displacement of [3H]-NMS from human muscarinic M4 receptor expressed in CHO-K9 cells after 3 hrs by microbeta2 scintillation counting method; how it was run: as §2
T2 sequence (P08173 whole entry): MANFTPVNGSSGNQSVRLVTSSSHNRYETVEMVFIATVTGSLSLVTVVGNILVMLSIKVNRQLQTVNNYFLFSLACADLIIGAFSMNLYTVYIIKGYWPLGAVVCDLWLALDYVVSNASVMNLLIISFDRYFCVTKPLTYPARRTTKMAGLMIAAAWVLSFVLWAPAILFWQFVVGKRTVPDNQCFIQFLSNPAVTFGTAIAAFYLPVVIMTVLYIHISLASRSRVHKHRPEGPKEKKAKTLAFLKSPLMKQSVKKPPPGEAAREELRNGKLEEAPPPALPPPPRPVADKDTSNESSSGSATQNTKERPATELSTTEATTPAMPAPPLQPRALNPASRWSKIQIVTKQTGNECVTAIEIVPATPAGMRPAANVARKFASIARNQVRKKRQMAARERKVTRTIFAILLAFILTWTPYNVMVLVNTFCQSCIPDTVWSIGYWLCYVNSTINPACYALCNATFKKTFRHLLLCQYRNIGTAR

[4] = target: Muscarinic acetylcholine receptors; M1 & M2 (Homo sapiens) (UniProt P11229+P08172); test: Selectivity ratio of Ki for human muscarinic M1 receptor expressed in CHO-K9 cells to Ki for human muscarinic M2 receptor expressed in CHO-K9 cells; how it was run: as §1
[5] = target: Muscarinic acetylcholine receptors; M2 & M3 (Homo sapiens) (UniProt P20309+P08172); test: Selectivity ratio of Ki for human muscarinic M3 receptor expressed in CHO-K9 cells to Ki for human muscarinic M2 receptor expressed in CHO-K9 cells; how it was run: as §1
Muscarinic acetylcholine receptors; M2 & M3 (Homo sapiens), sequence (P20309 whole entry, looked up, one chain of several): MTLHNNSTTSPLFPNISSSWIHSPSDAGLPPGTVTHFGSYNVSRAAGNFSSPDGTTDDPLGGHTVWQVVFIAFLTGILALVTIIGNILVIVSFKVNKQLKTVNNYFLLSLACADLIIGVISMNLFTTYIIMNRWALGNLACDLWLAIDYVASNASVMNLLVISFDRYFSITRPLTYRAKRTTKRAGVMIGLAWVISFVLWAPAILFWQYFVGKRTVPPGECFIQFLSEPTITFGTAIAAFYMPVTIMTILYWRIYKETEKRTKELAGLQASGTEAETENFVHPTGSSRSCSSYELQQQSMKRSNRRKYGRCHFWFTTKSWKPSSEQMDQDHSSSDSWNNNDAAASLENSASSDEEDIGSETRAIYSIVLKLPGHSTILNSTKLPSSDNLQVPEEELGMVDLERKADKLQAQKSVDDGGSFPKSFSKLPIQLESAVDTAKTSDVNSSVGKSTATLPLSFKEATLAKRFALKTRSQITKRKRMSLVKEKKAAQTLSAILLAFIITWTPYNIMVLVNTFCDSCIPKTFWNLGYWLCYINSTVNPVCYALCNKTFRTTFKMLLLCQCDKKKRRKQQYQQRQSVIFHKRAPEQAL

[6] = target: Muscarinic acetylcholine receptor M2 and M5 (Homo sapiens) (UniProt P08172+P08912); test: Selectivity ratio of Ki for human muscarinic M5 receptor expressed in CHO-K9 cells to Ki for human muscarinic M2 receptor expressed in CHO-K9 cells; how it was run: as §1
[7] = target: T3, Muscarinic acetylcholine receptor M2 (Homo sapiens, UniProt P08172); test: Displacement of [3H]-NMS from human muscarinic M2 receptor expressed in CHO-K9 cells after 3 hrs by microbeta2 scintillation counting method; how it was run: as §2
T3 sequence (P08172 whole entry): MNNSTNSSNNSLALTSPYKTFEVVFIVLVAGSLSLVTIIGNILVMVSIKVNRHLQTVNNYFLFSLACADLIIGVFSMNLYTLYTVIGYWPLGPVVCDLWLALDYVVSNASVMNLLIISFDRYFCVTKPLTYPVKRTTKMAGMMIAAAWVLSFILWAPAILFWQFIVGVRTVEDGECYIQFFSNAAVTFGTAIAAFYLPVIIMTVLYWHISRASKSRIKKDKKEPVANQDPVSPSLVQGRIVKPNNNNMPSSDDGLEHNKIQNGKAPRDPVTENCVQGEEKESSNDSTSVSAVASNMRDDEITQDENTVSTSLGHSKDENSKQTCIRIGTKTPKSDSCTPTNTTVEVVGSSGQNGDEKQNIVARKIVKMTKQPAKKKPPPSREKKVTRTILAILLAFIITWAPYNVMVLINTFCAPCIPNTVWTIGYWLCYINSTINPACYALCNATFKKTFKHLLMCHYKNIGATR

[8] = target: T4, Muscarinic acetylcholine receptor M5 (Homo sapiens, UniProt P08912); test: Displacement of [3H]-NMS from human muscarinic M5 receptor expressed in CHO-K9 cells after 3 hrs by microbeta2 scintillation counting method; how it was run: as §2
T4 sequence (P08912 whole entry): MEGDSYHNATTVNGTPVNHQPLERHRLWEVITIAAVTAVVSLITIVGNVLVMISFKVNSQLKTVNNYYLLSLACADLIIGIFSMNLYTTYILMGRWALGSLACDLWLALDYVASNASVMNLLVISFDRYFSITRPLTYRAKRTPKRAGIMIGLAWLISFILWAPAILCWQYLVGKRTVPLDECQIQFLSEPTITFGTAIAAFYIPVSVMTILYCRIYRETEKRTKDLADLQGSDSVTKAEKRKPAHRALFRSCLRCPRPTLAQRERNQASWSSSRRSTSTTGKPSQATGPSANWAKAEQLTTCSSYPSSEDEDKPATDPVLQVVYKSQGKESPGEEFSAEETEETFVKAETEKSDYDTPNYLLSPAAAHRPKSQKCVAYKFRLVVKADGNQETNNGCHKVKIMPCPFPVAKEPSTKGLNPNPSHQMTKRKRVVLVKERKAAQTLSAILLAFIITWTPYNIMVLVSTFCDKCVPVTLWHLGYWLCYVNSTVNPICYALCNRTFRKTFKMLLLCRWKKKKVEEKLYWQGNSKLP

[9] = target: Muscarinic acetylcholine receptor M3 (Homo sapiens, UniProt P20309); test: Displacement of [3H]-NMS from human muscarinic M3 receptor expressed in CHO-K9 cells after 3 hrs by microbeta2 scintillation counting method; how it was run: as §2
Muscarinic acetylcholine receptor M3, sequence (P20309 whole entry): as the sequence (P20309 whole entry, looked up, one chain of several) above

Structure (SMILES) | Ratio Ki [1] | Ki [2] [nM] | Ki [3] [nM] | Ratio Ki [4] | Ratio Ki [5] | Ratio Ki [6] | Ki [7] [nM] | Ki [8] [nM] | Ki [9] [nM]
CN1CC=C(c2nsnc2OCCCN2CCN(CCCCC3CCN(CC(=O)N4c5ccccc5NC(=O)c5ccccc54)CC3)CC2)CC1 | 35 | 1.45 | 2.57 | 20 | 180 | 230 | 0.0794 | 33.9 | 13.2
CC(=O)N[C@@H](CCCNC(=N)N)C(=O)NCCCCC1CCN(CC(=O)N2c3ccccc3NC(=O)c3ccccc32)CC1 | 13 | 97.7 | 148 | 8.4 | 140 | 86 | 11.2 | 977 | 1480
CC(=O)N[C@@H](Cc1ccc(O)cc1)C(=O)N[C@@H](CCCCN)C(=O)NCCCCC1CCN(CC(=O)N2c3ccccc3NC(=O)c3ccccc32)CC1 | 6.6 | 87.1 | 295 | 1.8 | 210 | 15 | 46.8 | 708 | 10000
CC(=O)N[C@@H](CCC(N)=O)C(=O)N[C@@H](C)C(=O)N[C@@H](CC(C)C)C(=O)NCCN1CCN(CCCCC2CCN(CC(=O)N3c4ccccc4NC(=O)c4ccccc43)CC2)CC1 | 11 | 2.95 | 3.55 | 8.4 | 440 | 710 | 0.355 | 240 | 151

The remaining lines, values ahead:

Ratio Ki [1] | Ki [2] [nM] | Ki [3] [nM] | Ratio Ki [4] | Ratio Ki [5] | Ratio Ki [6] | Ki [7] [nM] | Ki [8] [nM] | Ki [9] [nM] | Structure (SMILES)
37 | 1.23 | 2.04 | 20 | 800 | 1900 | 0.0631 | 112 | 49 | CC(=O)N[C@@H](CCCCN)C(=O)N[C@@H](CCCNC(=N)N)C(=O)NCCN1CCN(CCCCC2CCN(CC(=O)N3c4ccccc4NC(=O)c4ccccc43)CC2)CC1
28 | 2.34 | 3.24 | 22 | 290 | 260 | 0.115 | 29.5 | 28.2 | CC(=O)N[C@@H](Cc1ccc(O)cc1)C(=O)N[C@@H](C)C(=O)N[C@@H](CCCCN)C(=O)NCCN1CCN(CCCCC2CCN(CC(=O)N3c4ccccc4NC(=O)c4ccccc43)CC2)CC1
17 | 95.5 | 257 | 6.5 | 400 | 39 | 12 | 501 | 5500 | CC(=O)N[C@@H](CCCNC(=N)N)C(=O)N[C@@H](CCCCN)C(=O)NCCCCC1CCN(CC(=O)N2c3ccccc3NC(=O)c3ccccc32)CC1
1.7 | 537 | 417 | 2.2 | > 36 | 4.4 | 240 | 1200 | > 10000 | CC(=O)N[C@@H](CCC(N)=O)C(=O)N[C@@H](C)C(=O)N[C@@H](CC(C)C)C(=O)NCCCCC1CCN(CC(=O)N2c3ccccc3NC(=O)c3ccccc32)CC1
8.1 | 1.26 | 1.26 | 8.3 | 240 | 560 | 0.174 | 95.5 | 44.7 | CC(=O)N[C@@H](CCCCN)C(=O)N[C@@H](C)C(=O)N[C@@H](Cc1ccc(O)cc1)C(=O)NCCN1CCN(CCCCC2CCN(CC(=O)N3c4ccccc4NC(=O)c4ccccc43)CC2)CC1
13 | 2.14 | 0.912 | 32 | 220 | 1900 | 0.0794 | 141 | 16.2 | CC(=O)N[C@@H](Cc1ccc(O)cc1)C(=O)N[C@@H](CCCCN)C(=O)NCCN1CCN(CCCCC2CCN(CC(=O)N3c4ccccc4NC(=O)c4ccccc43)CC2)CC1
